HNF4A DNA FP: change in binding of human HNF4 alpha to DNA; activity change, % at 10 µM; AID 1224865; P41235; HNF4a-FITC DNA binding, fluorescence polarization, 1 h; 360,000 tested, 0.3% active; in the data active means activity change above about 30%, passing the limit was not always enough
NadD block: inhibitors of Staphylococcus aureus NadD | inhibition, % at 20 µM | 360,000 tested, 0.78% active | purified NadD enzyme, colorimetric absorbance read-out; in the data active means inhibition above about 26%
PP1 inh: counter-screen for PP5 inhibitors: inhibitors of human PP1-alpha. inhibition, % at 6.7 µM. purified PP1alpha, OMFP fluorescence. AID 2235. 320,000 tested, 0.9% active. P62136;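 active means inhibition above the mean inhibition of all tested compounds plus 3 SD, computed separately for each screening campaign, cut at about 15% in these data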
Rpn11 inh: inhibitors of human proteasome Rpn11 | AID 588493 | human 26S proteasome, Ub4-pepOG fluorescence polarization; 20S core pre-blocked with epoxomicin | 360,000 tested, 0.59% active | inhibition, % at 20 µM;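 active means inhibition at 20 µM, scaled to each plate's controls, above about 33%, limit read from the data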
CSN inh: CSN deneddylation inhibition. AID 651999. inhibition, % at 12.5 µM. Purified CSN, SCF-Nedd8-OG deneddylation, fluorescence polarization. 360,000 tested, 0.38% active;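 active means pattern-corrected inhibition above about 35%, with an unprinted fluorescence ratio check between 0.5 and 1.5, limit read from the data, passing the limit was not always enough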;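 further: 0% = enzyme with substrate and 100% = substrate without enzyme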
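test system = HEK293T-derived human Csn5 enzyme | amount = 0.24 nM Csn5 enzyme, final concentration | medium = Tris/NaCl/DTT buffer, pH 7.5 | schedule = 90 min reaction at room temperature | signal = FP | evaluation = inhibition of Csn5 cleavage, % | compound dosing = single dose of 12.5 µM compound with 0.25% DMSO | probe or stimulus = 10 nM SCFSkp2-Nedd8OG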
TPT1 inh: C. albicans TPT1 enzyme inhibition; recombinant caTPT1, FP RNA substrate dephosphorylation; inhibition, % at 5 µM; 300,000 tested, 0.81% active; AID 1962;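 active means inhibition above the mean of all tested compounds plus 3 SD, set per screening campaign, cut at about 24% in these data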;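 further: plate controls were DMSO alone for no effect and ferristatin control at 100 nM for full effect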
PP1 confirm: confirmation of human PP1 phosphatase inhibitors; AID 2358; purified PP1alpha, OMFP substrate fluorescence; inhibition, % at 6.7 µM; shares compounds with PP1 inh; 1,900 tested, 52% active;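 active means mean PP1 inhibition above a set limit taken from the earlier primary screen, cut at about 15% in these data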
PP5 counter: inhibits human PP5 phosphatase in PP1 counter-screen; shares compounds with PP1 inh; purified PP5c, OMFP fluorescence; inhibition, % at 6.7 µM; 1,900 tested, 4% active;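 active means mean PP5 inhibition over triplicate wells above about 9.5% taken from the earlier PP1 screen, limit read from the data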
Target sequence (P53041 whole entry, looked up): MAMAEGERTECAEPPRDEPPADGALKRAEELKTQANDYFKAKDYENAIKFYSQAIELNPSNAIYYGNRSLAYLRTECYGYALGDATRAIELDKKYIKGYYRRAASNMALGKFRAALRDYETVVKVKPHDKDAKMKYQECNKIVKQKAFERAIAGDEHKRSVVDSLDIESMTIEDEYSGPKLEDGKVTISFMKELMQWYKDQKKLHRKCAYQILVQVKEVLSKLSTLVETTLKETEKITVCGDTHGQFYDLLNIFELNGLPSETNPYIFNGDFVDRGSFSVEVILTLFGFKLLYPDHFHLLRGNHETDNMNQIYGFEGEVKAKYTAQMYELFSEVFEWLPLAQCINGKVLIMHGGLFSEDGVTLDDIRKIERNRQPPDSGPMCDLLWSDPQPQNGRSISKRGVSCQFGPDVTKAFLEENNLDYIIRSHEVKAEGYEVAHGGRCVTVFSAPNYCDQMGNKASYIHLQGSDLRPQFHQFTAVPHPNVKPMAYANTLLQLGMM
NadD conf: confirmation of Staphylococcus aureus NadD inhibitors; 2,000 tested, 13% active; shares compounds with NadD block; purified S. aureus NadD, colorimetric enzyme assay; AID 624309; inhibition, % at 20 µM; in the data active means inhibition mostly above about 42%, no sharp cut-off; inactive means mostly below about 42%
Numbers without * were called inactive; / = not tested or not shown. Compounds with a hit are over-represented: about 2.7% of the library has one in this group of screens.

SMILES	HNF4A DNA FP	NadD block	PP1 inh	Rpn11 inh	CSN inh	TPT1 inh	PP1 confirm	PP5 counter	NadD conf
CCOC(=O)[C@]12Cc3c(cc(OC)c(OC)c3OC)[C@H]1N(C1CCCCC1)C(=O)c1cc(OC)ccc12	4	4	/	/	3	/	/	/	/
CCC(c1nnnn1-c1ccc2c(c1)OCCO2)N1CCN(c2ccc(F)cc2)CC1 (centres undefined)	-3	-6	/	/	2	/	/	/	/
Clc1cccc(/C=N/N2CCN(Cc3ccccc3)CC2)c1	-1	4	-1	-5	2	0	/	/	/
Nc1ncnc2oc(-c3ccco3)c(-c3ccco3)c12	-56	54*	25*	19	36	-1	16*	-2	27
CCCS(=O)(=O)NC(=O)C1(C)CCCN(C(=O)c2cccnc2Oc2ccccc2)C1 (centres undefined)	-3	2	/	3	0	/	/	/	/
CC1CCc2c(sc3nc(CN4CCOCC4)nc(N4CCc5ccccc5C4)c23)C1 (centres undefined)	2	37*	21*	22	0	-1	10	-4	18
N#CC1C(=O)NC(=O)C(C#N)C12CCCc1sccc12 (centres undefined)	1	1	/	-4	-1	/	/	/	/
Clc1ccc(C2=Nn3c(nnc3-c3n[nH]c4c3CCC4)SC2)cc1Cl	0	30*	23*	1	4	-2	28*	3	40
C[C@H](CO)N1C[C@H](C)[C@@H](CN(C)Cc2ccccc2)Oc2c(NC(=O)C3CC3)cccc2C1=O	1	0	/	-4	0	/	/	/	/
NC(=O)[C@H]1CC2(CC(c3cccc(NC(=O)CC(c4ccccc4)c4ccccc4)c3)=NO2)CN1C(=O)CC(c1ccccc1)c1ccccc1 (some centres undefined)	1	42*	22*	6	6	3	29*	12*	19
CN1OC[C@@H]2CN(Cc3cc(Cl)cc(Cl)c3)[C@H](c3cccc(Br)c3)C[C@@H]21	-1	2	/	-5	5	/	/	/	/
O=C(COC(=O)c1cc(Br)ccc1O)NNC(=O)c1cccs1	-2	3	0	2	3	/	/	/	/
CCCCC(CC)C(=O)Nc1cc(C(=O)NCc2ccc(C)cc2)ccc1N1CCC2(CC1)CC(c1ccccc1)=NO2 (centres undefined)	-3	33*	19*	0	1	-1	13	0	2
COc1ccc(Cn2c(SCc3cc(C)ccc3C)nc3cc(OC)c(OC)cc3c2=N)cc1	5	39*	23*	12	4	1	6	3	-18
O=C(Nc1nnc(C2CC2)s1)c1ccc(Cl)c(S(=O)(=O)N2CCc3ccccc3C2)c1	-3	33*	20*	15	-4	1	21*	-2	-1
COc1ccc(Cl)cc1/C=C/c1ccc2cccc(O)c2n1	-1	2	18*	0	2	-1	16*	-3	/
O=C(O)c1ccccc1C=NNc1ccc([N+](=O)[O-])cn1	1	-5	/	2	2	/	/	/	/
CCN1CCN(Cc2ccc(NC(=O)c3cc(NC(=O)c4cncc(-c5cccs5)c4)cc(OC)c3)cc2C(F)(F)F)CC1	14	34*	19*	31	6	-3	-23	0	11
Nc1nc(COC(=O)c2ccc3c(c2)OCCO3)nc(Nc2ccccc2)n1	-1	11	0	-2	-1	/	/	/	/
Cc1cccc(NC(=O)CN2C(=O)N/C(=C/c3ccc(C)o3)C2=O)c1	10	2	3	39	0	21	/	/	/
O=C1CC(=C2c3ccccc3-c3ccccc32)C(=O)N1CCCCN1CCN(c2ccccc2)CC1	4	48*	26*	2	1	1	28*	-3	30
O=C(OCC(=O)N1CCN(c2ccccc2)CC1)C1CCCN1S(=O)(=O)c1ccc(Cl)cc1 (centres undefined)	2	-2	/	3	0	/	/	/	/
COc1ccccc1NC(=O)c1c(Nc2ccccc2F)sc(C(=O)Nc2cccc(Cl)c2)c1N	4	43*	22*	7	-4	-1	2	2	41
COc1ccc(Cn2c(SCc3ccc(C)cc3)nc3cc(OC)c(OC)cc3c2=N)cc1Cl	0	51*	21*	6	-3	2	5	2	9
O=C(Nc1ccc(N2CCCC2)cc1)c1ccc(Br)cc1	3	29*	24*	31	7	7	-9	1	-2
SMILES	HNF4A DNA FP	NadD block	PP1 inh	Rpn11 inh	CSN inh	TPT1 inh	PP1 confirm	PP5 counter	NadD conf
Cc1ccsc1C(=O)N1CCC1(C)C(=O)NCC(C)(C)C (centres undefined)	-3	1	/	3	-4	/	/	/	/
N#Cc1ccccc1OCC(=O)NNC(=O)CCNC(=O)c1ccccc1	2	-2	/	-1	-2	/	/	/	/
C/C=C/c1ccc(OCC(=O)N(CCOC)c2c(N)n(CCCC)c(=O)[nH]c2=O)c(OC)c1	0	2	-5	-2	2	2	/	/	/
CC(NC(=O)COC(=O)C1(C)CC1(Cl)Cl)c1ccccc1 (centres undefined)	-5	4	-5	-8	0	/	/	/	/
CCn1c2ccccc2c2cc(NC(=O)COC(=O)c3ccc(NC(=O)CC#N)cc3)ccc21	-9	64*	64*	11	43*	3	46*	-4	40
COc1ccc(C(=O)/C=C/c2ccc(OCc3ccccc3)cc2)cc1CSCC(=O)O	-9	26*	/	5	21	/	/	/	27
CSc1cccc(NC(=O)CCNS(=O)(=O)c2ccc3[nH]c(=O)oc3c2)c1	-3	2	-2	-7	4	-3	/	/	/
COc1cccc2c(=O)c3cccc(N)c3[nH]c12	-19	39*	20*	-19	-3	0	19*	13*	10
